Source: ChEMBL document CHEMBL3297715, “Potent cytotoxic arylnaphthalene lignan lactones from Phyllanthus poilanei” (J Nat Prod, 2014)
pIC50: −log10 of the molar value. Activity calls are given as the source filed them. The rule behind the calls is not given here.

Assays:
HT-29 [1] = assay: Cytotoxicity against human HT-29 cells; format: functional, cell-based
How it was run: (§1)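 Paired cancer (HT-29 colon) and normal (CCD-112CoN colon) human cell lines, same screening method for both. Paclitaxel and etoposide as positive controls. IC50 from nonlinear regression. Triplicate measurements, representative of two independent experiments.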

HT-29 [2] = assay: Induction of apoptosis in human HT-29 cells assessed as late apoptotic cells at 1 uM after 72 hrs by flow cytometry (reference value: 8.60%); format: functional
Mus musculus = assay: Toxicity in immunodeficient NCr nu/nu mouse xenografted with human HT-29 cells at 5 to 20 mg/kg, ip qd for 4 days administered from day 3 to day 6 post-implantation; format: organism-based; design: dose 5-20 mg/kg, route intraperitoneal; details: in vivo, 96 h
How it was run: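 NCr nu/nu mice bearing hollow-fibre HT-29 implants. Dosed ip once daily for 4 days at 5.0–20.0 mg/kg in 13% DMSO/25% Cremophor/water. Body weight recorded daily and signs of toxicity observed until sacrifice on day 7.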

HT-29 [3] = assay: Antitumor activity against human HT-29 cells xenografted in immunodeficient NCr nu/nu mouse assessed as inhibition of cell growth at 10 to 20 mg/kg, ip qd for 4 days administered from day 3 to day 6 post-implantation measured on day 7; format: functional, organism-based
How it was run: (§2)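 HT-29 human colon cancer cells in hollow fibres implanted in 8–9-week-old NCr nu/nu mice. Drug in DMSO/Cremophor, diluted with water to 13% DMSO and 25% Cremophor. Doses 5.0–20.0 mg/kg ip once daily for 4 days (days 3–6); vehicle control; paclitaxel 5 mg/kg. Fibres retrieved day 7. Modified MTT net growth (day 7 minus day 0) relative to vehicle; n=3 treated; Student's t test.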

[4] = Cytotoxicity against human CCD-112CoN cells; format: cell-based; how it was run: as §1
HT-29 [5] = assay: Induction of apoptosis in human HT-29 cells assessed as early apoptotic cells at 5 uM after 72 hrs by flow cytometry (reference value: 3.93%); format: functional
HT-29 [6] = assay: Induction of apoptosis in human HT-29 cells assessed as late apoptotic cells at 5 uM after 72 hrs by flow cytometry (reference value: 8.60%); format: functional
[7] = biological target: DNA topoisomerase 2-alpha (Homo sapiens) (UniProt P11388); assay: Inhibition of topoisomerase 2-alpha (unknown origin)-mediated relaxation of supercoiled pBR322 DNA at 100 uM by ethidium bromide staining based agarose gel electrophoresis
HT-29 [8] = assay: Antitumor activity against human HT-29 cells xenografted in ip dosed immunodeficient NCr nu/nu mouse assessed as inhibition of cell growth administered qd for 4 days from day 3 to day 6 post-implantation measured on day 7; format: functional, organism-based; how it was run: as §2
HT-29 [9] = assay: Induction of apoptosis in human HT-29 cells assessed as caspase-3 activation by measuring cleaved caspase-3 level at 1 to 10 uM after 24 hrs by western blot analysis; format: functional, cell-based
How it was run: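 HT-29 cells exposed 24 h to a range of concentrations. Lysed in NP-40/HEPES pH 7.5/0.5 M NaCl buffer with protease and phosphatase inhibitors. Resolved on 4–15% SDS-PAGE and immunoblotted with rabbit monoclonal cleaved caspase-3 (Asp175) antibody. Representative of three independent experiments.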

HT-29 [10] = assay: Induction of apoptosis in human HT-29 cells assessed as early apoptotic cells at 1 uM after 72 hrs by flow cytometry (reference value: 3.93%); format: functional
HT-29 [11] = assay: Antitumor activity against human HT-29 cells xenografted in immunodeficient NCr nu/nu mouse assessed as inhibition of cell growth at 5 mg/kg, ip qd for 4 days administered from day 3 to day 6 post-implantation measured on day 7; format: functional, organism-based; design: dose 5 mg/kg; how it was run: as §2

Sequence of DNA topoisomerase 2-alpha (Homo sapiens) (P11388 whole entry): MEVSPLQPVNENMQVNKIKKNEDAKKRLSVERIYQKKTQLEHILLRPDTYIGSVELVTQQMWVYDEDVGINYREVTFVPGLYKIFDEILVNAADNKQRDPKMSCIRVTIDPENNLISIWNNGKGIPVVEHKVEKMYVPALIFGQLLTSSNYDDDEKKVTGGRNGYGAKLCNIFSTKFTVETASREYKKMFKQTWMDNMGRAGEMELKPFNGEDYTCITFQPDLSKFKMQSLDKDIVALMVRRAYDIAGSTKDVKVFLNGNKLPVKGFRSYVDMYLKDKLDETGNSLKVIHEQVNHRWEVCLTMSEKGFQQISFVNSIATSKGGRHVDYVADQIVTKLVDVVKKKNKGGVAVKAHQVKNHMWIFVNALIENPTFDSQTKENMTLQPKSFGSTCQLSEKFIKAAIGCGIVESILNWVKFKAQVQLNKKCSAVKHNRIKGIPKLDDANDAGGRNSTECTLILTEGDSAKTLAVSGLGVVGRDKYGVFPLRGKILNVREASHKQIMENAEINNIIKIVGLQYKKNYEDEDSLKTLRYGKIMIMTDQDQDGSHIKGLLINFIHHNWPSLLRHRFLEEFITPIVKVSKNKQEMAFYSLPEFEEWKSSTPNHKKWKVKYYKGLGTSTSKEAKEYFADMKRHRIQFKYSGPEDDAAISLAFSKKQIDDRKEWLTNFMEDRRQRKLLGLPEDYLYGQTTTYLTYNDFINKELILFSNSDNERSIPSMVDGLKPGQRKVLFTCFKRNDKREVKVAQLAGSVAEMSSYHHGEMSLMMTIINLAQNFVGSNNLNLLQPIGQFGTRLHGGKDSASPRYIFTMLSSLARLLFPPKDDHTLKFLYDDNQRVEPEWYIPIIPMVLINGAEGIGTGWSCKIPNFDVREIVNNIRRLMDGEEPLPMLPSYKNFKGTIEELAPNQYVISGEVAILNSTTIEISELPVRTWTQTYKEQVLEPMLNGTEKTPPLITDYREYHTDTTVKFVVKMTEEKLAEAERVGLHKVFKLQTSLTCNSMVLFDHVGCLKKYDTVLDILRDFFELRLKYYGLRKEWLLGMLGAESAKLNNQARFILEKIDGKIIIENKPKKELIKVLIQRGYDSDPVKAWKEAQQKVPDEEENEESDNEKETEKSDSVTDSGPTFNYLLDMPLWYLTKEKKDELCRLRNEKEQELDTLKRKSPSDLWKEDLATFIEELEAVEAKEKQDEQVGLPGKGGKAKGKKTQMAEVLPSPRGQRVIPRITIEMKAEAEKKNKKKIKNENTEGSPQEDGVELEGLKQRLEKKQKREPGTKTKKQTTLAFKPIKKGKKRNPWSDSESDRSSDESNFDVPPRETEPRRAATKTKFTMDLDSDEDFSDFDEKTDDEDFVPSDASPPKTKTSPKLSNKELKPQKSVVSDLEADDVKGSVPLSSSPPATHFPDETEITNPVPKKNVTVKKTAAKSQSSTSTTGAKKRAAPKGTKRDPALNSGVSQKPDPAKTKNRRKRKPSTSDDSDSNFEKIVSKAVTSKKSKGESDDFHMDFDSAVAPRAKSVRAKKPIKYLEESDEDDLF

SMILES	pIC50 (HT-29 [1])	pIC50 [4]	inhibition [7]	also measured
COc1cc2c(O[C@@H]3OC[C@H](OC(C)=O)[C@H](O)[C@H]3O)c3c(c(-c4ccc5c(c4)OCO5)c2cc1OC)C(=O)OC3	5.74	–	–	–
COc1cc2c(O[C@@H]3OC[C@H](OC(C)=O)[C@H](OC(C)=O)[C@H]3O)c3c(c(-c4ccc5c(c4)OCO5)c2cc1OC)C(=O)OC3	6.77	< 4.00	inactive	Activity (HT-29 [2]): 27.3%; Activity (Mus musculus): Non-toxic; inhibition (HT-29 [3]): Active; Activity (HT-29 [5]): 30.3%; Activity (HT-29 [6]): 38%; inhibition (HT-29 [8]): Dose-dependent effect; Activity (HT-29 [9]): Active; Activity (HT-29 [10]): 28.2%; inhibition (HT-29 [11]): inactive
COc1cc2c(O[C@@H]3OC[C@H](O)[C@H](OC(C)=O)[C@H]3O)c3c(c(-c4ccc5c(c4)OCO5)c2cc1OC)C(=O)OC3	5.74	–	–	–
COc1cc2c(O[C@@H]3OC[C@H](OC(C)=O)[C@H](OC(C)=O)[C@H]3OC(C)=O)c3c(c(-c4ccc5c(c4)OCO5)c2cc1OC)C(=O)OC3	6.96	–	inactive	–
COc1cc2c(OC)c3c(c(-c4ccc5c(c4)OCO5)c2cc1OC)C(=O)OC3 [JUSTICIDIN A]	< 5.00	–	–	–
COc1cc2c(O[C@@H]3OC[C@H](O)[C@H](O)[C@H]3O)c3c(c(-c4ccc5c(c4)OCO5)c2cc1OC)C(=O)OC3 [ACUTISSIMALIGNAN A]	5.49	< 4.00	inactive	–
COc1cc2c(O)c3c(c(-c4ccc5c(c4)OCO5)c2cc1OC)C(=O)OC3 [DIPHYLLIN]	5.12	–	–	–
COc1cc([C@@H]2c3cc4c(cc3[C@@H](O[C@@H]3O[C@@H]5CO[C@@H](C)O[C@H]5[C@H](O)[C@H]3O)[C@H]3COC(=O)[C@H]23)OCO4)cc(OC)c1O [ETOPOSIDE]	–	–	–	Activity (HT-29 [2]): 19.8%; Activity (HT-29 [5]): 12.5%; Activity (HT-29 [6]): 25.3%; Activity (HT-29 [9]): inactive; Activity (HT-29 [10]): 12.9%
CC(=O)O[C@H]1C(=O)[C@@]2(C)[C@H]([C@H](OC(=O)c3ccccc3)[C@]3(O)C[C@H](OC(=O)[C@H](O)[C@@H](NC(=O)c4ccccc4)c4ccccc4)C(C)=C1C3(C)C)[C@]1(OC(C)=O)CO[C@@H]1C[C@@H]2O [PACLITAXEL]	–	4.64	–	–
COc1cc2c(O[C@@H]3O[C@H](CO)[C@@H](O)[C@H](O)[C@H]3O)c3c(c(-c4ccc5c(c4)OCO5)c2cc1OC)C(=O)OC3	< 5.00	–	–	–
